# ChEMBL document CHEMBL1150832, “Phenylnaphthalene compounds from the subterranean part of Vitex rotundifolia and their antibacterial activity against methicillin-resistant Staphylococcus aureus” (2001)
# Active and inactive are the calls of the source. No cut-off for these calls is given here.
# Assays:
# Staphylococcus aureus [1] = assay: Antimicrobial activity against methicillin-sensitive Staphylococcus aureus ATCC 6538 at 100 ug after 20 hrs by agar plate diffusion assay; assay type: functional, organism-based
# How it was run: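 Agar disk diffusion. Cells were grown on Mueller-Hinton agar at 37 °C for 24 h, resuspended in Mueller-Hinton broth to 108 CFU/mL and incubated again. They were then diluted to 105 CFU/mL and used to inoculate Mueller-Hinton agar plates. 6 mm disks loaded with 100 µg compound were placed on the plates and incubated 20 h at 37 °C. Inhibition zones >10 mm were scored positive.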
# Staphylococcus aureus [2] = assay: Antimicrobial activity against methicillin-resistant Staphylococcus aureus 0008 at 100 ug after 20 hrs by agar plate diffusion assay; assay type: functional, organism-based
# How it was run: (§1)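 Disk diffusion against MRSA clinical isolates from Tokushima University Hospital. Cells were grown on Mueller-Hinton agar at 37 °C for 24 h, resuspended in Mueller-Hinton broth, and diluted to 10^5 CFU/mL to seed Mueller-Hinton agar plates. 6 mm disks loaded with 100 µg compound were incubated 20 h at 37 °C. Inhibition zones over 10 mm in diameter were scored positive.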
# Staphylococcus aureus [3] = assay: Antimicrobial activity against methicillin-resistant Staphylococcus aureus 0012 at 100 ug after 20 hrs by agar plate diffusion assay; assay type: functional, organism-based; how it was run: as §1
# Staphylococcus aureus [4] = assay: Antimicrobial activity against methicillin-resistant Staphylococcus aureus 0021 after 20 hrs by serial twofold dilution method; assay type: functional; conditions: Staphylococcus aureus, 0021, 20 h
# How it was run: (§2)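 Agar dilution MIC on Mueller-Hinton agar, following the Japanese Society for Antimicrobial Chemotherapy (1981) method. MRSA clinical isolates from Tokushima University Hospital were grown on Mueller-Hinton agar at 37 °C for 24 h, then resuspended in Mueller-Hinton broth. Suspensions of 1 × 10^6 CFU/mL were spotted with a replicating device. Plates were read after 20 h at 37 °C.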
# Staphylococcus aureus [5] = assay: Antimicrobial activity against methicillin-resistant Staphylococcus aureus 0019 at 100 ug after 20 hrs by agar plate diffusion assay; assay type: functional, organism-based; how it was run: as §1
# Staphylococcus aureus [6] = assay: Antimicrobial activity against methicillin-resistant Staphylococcus aureus 0002 after 20 hrs by serial twofold dilution method; assay type: functional; conditions: Staphylococcus aureus, 0002, 20 h; how it was run: as §2
# Staphylococcus aureus [7] = assay: Antimicrobial activity against methicillin-resistant Staphylococcus aureus 0020 at 100 ug after 20 hrs by agar plate diffusion assay; assay type: functional, organism-based; how it was run: as §1
# Staphylococcus aureus [8] = assay: Antimicrobial activity against methicillin-resistant Staphylococcus aureus 0013 at 100 ug after 20 hrs by agar plate diffusion assay; assay type: functional, organism-based; how it was run: as §1
# Staphylococcus aureus [9] = assay: Antimicrobial activity against methicillin-resistant Staphylococcus aureus 0007 at 100 ug after 20 hrs by agar plate diffusion assay; assay type: functional, organism-based; how it was run: as §1
# Staphylococcus aureus [10] = assay: Antimicrobial activity against methicillin-resistant Staphylococcus aureus 0016 after 20 hrs by serial twofold dilution method; assay type: functional; conditions: Staphylococcus aureus, 0016, 20 h; how it was run: as §2
# Staphylococcus aureus [11] = assay: Antimicrobial activity against methicillin-resistant Staphylococcus aureus 0004 at 100 ug after 20 hrs by agar plate diffusion assay; assay type: functional, organism-based; how it was run: as §1
# Staphylococcus aureus [12] = assay: Antimicrobial activity against methicillin-resistant Staphylococcus aureus 0017 at 100 ug after 20 hrs by agar plate diffusion assay; assay type: functional, organism-based; how it was run: as §1
# Staphylococcus aureus [13] = assay: Antimicrobial activity against methicillin-resistant Staphylococcus aureus 0021 at 100 ug after 20 hrs by agar plate diffusion assay; assay type: functional, organism-based; how it was run: as §1
# Staphylococcus aureus [14] = assay: Antimicrobial activity against methicillin-resistant Staphylococcus aureus 0004 after 20 hrs by serial twofold dilution method; assay type: functional; conditions: Staphylococcus aureus, 0004, 20 h; how it was run: as §2
# Staphylococcus aureus [15] = assay: Antimicrobial activity against methicillin-resistant Staphylococcus aureus 0013 after 20 hrs by serial twofold dilution method; assay type: functional; conditions: Staphylococcus aureus, 0013, 20 h; how it was run: as §2
# Staphylococcus aureus [16] = assay: Antimicrobial activity against methicillin-resistant Staphylococcus aureus 0016 at 100 ug after 20 hrs by agar plate diffusion assay; assay type: functional, organism-based; how it was run: as §1
# Staphylococcus aureus [17] = assay: Antimicrobial activity against methicillin-resistant Staphylococcus aureus 0009 at 100 ug after 20 hrs by agar plate diffusion assay; assay type: functional, organism-based; how it was run: as §1
# Staphylococcus aureus [18] = assay: Antimicrobial activity against methicillin-resistant Staphylococcus aureus 0012 after 20 hrs by serial twofold dilution method; assay type: functional; conditions: Staphylococcus aureus, 0012, 20 h; how it was run: as §2
# Staphylococcus aureus [19] = assay: Antimicrobial activity against methicillin-resistant Staphylococcus aureus 0006 after 20 hrs by serial twofold dilution method; assay type: functional; conditions: Staphylococcus aureus, 0006, 20 h; how it was run: as §2
# Staphylococcus aureus [20] = assay: Antimicrobial activity against methicillin-resistant Staphylococcus aureus 0009 after 20 hrs by serial twofold dilution method; assay type: functional; conditions: Staphylococcus aureus, 0009, 20 h; how it was run: as §2
# Staphylococcus aureus [21] = assay: Antimicrobial activity against methicillin-resistant Staphylococcus aureus 0022 after 20 hrs by serial twofold dilution method; assay type: functional; conditions: Staphylococcus aureus, 0022, 20 h; how it was run: as §2
# Staphylococcus aureus [22] = assay: Antimicrobial activity against methicillin-resistant Staphylococcus aureus 0003 at 100 ug after 20 hrs by agar plate diffusion assay; assay type: functional, organism-based; how it was run: as §1
# Staphylococcus aureus [23] = assay: Antimicrobial activity against methicillin-resistant Staphylococcus aureus 0003 after 20 hrs by serial twofold dilution method; assay type: functional; conditions: Staphylococcus aureus, 0003, 20 h; how it was run: as §2
# Staphylococcus aureus [24] = assay: Antimicrobial activity against methicillin-resistant Staphylococcus aureus 0002 at 100 ug after 20 hrs by agar plate diffusion assay; assay type: functional, organism-based; how it was run: as §1
# Staphylococcus aureus [25] = assay: Antimicrobial activity against methicillin-resistant Staphylococcus aureus 0005 at 100 ug after 20 hrs by agar plate diffusion assay; assay type: functional, organism-based; how it was run: as §1
# Staphylococcus aureus [26] = assay: Antimicrobial activity against methicillin-resistant Staphylococcus aureus 0019 after 20 hrs by serial twofold dilution method; assay type: functional; conditions: Staphylococcus aureus, 0019, 20 h; how it was run: as §2
# Staphylococcus aureus [27] = assay: Antimicrobial activity against methicillin-resistant Staphylococcus aureus 0018 after 20 hrs by serial twofold dilution method; assay type: functional; conditions: Staphylococcus aureus, 0018, 20 h; how it was run: as §2
# Staphylococcus aureus [28] = assay: Antimicrobial activity against methicillin-resistant Staphylococcus aureus 0006 at 100 ug after 20 hrs by agar plate diffusion assay; assay type: functional, organism-based; how it was run: as §1
# Staphylococcus aureus [29] = assay: Antimicrobial activity against methicillin-resistant Staphylococcus aureus 0005 after 20 hrs by serial twofold dilution method; assay type: functional; conditions: Staphylococcus aureus, 0005, 20 h; how it was run: as §2
# Staphylococcus aureus [30] = assay: Antimicrobial activity against methicillin-resistant Staphylococcus aureus 0007 after 20 hrs by serial twofold dilution method; assay type: functional; conditions: Staphylococcus aureus, 0007, 20 h; how it was run: as §2
# Staphylococcus aureus [31] = assay: Antimicrobial activity against methicillin-resistant Staphylococcus aureus 0017 after 20 hrs by serial twofold dilution method; assay type: functional; conditions: Staphylococcus aureus, 0017, 20 h; how it was run: as §2
# Staphylococcus aureus [32] = assay: Antimicrobial activity against methicillin-resistant Staphylococcus aureus 0001 at 100 ug after 20 hrs by agar plate diffusion assay; assay type: functional, organism-based; how it was run: as §1
# Staphylococcus aureus [33] = assay: Antimicrobial activity against methicillin-resistant Staphylococcus aureus 0022 at 100 ug after 20 hrs by agar plate diffusion assay; assay type: functional, organism-based; how it was run: as §1
# Staphylococcus aureus [34] = assay: Antimicrobial activity against methicillin-resistant Staphylococcus aureus 0008 after 20 hrs by serial twofold dilution method; assay type: functional; conditions: Staphylococcus aureus, 0008, 20 h; how it was run: as §2
# Staphylococcus aureus [35] = assay: Antimicrobial activity against methicillin-resistant Staphylococcus aureus 0018 at 100 ug after 20 hrs by agar plate diffusion assay; assay type: functional, organism-based; how it was run: as §1
# Staphylococcus aureus [36] = assay: Antimicrobial activity against methicillin-resistant Staphylococcus aureus 0020 after 20 hrs by serial twofold dilution method; assay type: functional; conditions: Staphylococcus aureus, 0020, 20 h; how it was run: as §2
# Staphylococcus aureus [37] = assay: Antimicrobial activity against methicillin-resistant Staphylococcus aureus 0001 after 20 hrs by serial twofold dilution method; assay type: functional; conditions: Staphylococcus aureus, 0001, 20 h; how it was run: as §2
Structure (SMILES),Activity (Staphylococcus aureus [1]),Activity (Staphylococcus aureus [2]),MIC (Staphylococcus aureus [4]) [µg/mL],MIC (Staphylococcus aureus [6]) [µg/mL],MIC (Staphylococcus aureus [10]) [µg/mL],MIC (Staphylococcus aureus [14]) [µg/mL],MIC (Staphylococcus aureus [15]) [µg/mL],MIC (Staphylococcus aureus [18]) [µg/mL],MIC (Staphylococcus aureus [19]) [µg/mL],MIC (Staphylococcus aureus [20]) [µg/mL],MIC (Staphylococcus aureus [21]) [µg/mL],MIC (Staphylococcus aureus [23]) [µg/mL],MIC (Staphylococcus aureus [26]) [µg/mL],MIC (Staphylococcus aureus [27]) [µg/mL],MIC (Staphylococcus aureus [29]) [µg/mL],MIC (Staphylococcus aureus [30]) [µg/mL],MIC (Staphylococcus aureus [31]) [µg/mL],MIC (Staphylococcus aureus [34]) [µg/mL],MIC (Staphylococcus aureus [36]) [µg/mL],MIC (Staphylococcus aureus [37]) [µg/mL],also measured
COc1ccc(-c2cc(C=O)cc3ccc(O)c(OC)c23)cc1OC,inactive,,,,,,,,,,,,,,,,,,,,
COc1cc(-c2c3c(cc4cc(OC)c(O)cc24)C(=O)OC3)ccc1O [DETETRAHYDROCONIDENDRIN],inactive,Active,> 64,8,16,> 64,> 64,> 64,8,> 64,> 64,8,> 64,> 64,8,16,> 64,8,4,> 64,Activity (Staphylococcus aureus [3]): Active; Activity (Staphylococcus aureus [5]): Active; Activity (Staphylococcus aureus [7]): Active; Activity (Staphylococcus aureus [8]): Active; Activity (Staphylococcus aureus [9]): Active; Activity (Staphylococcus aureus [11]): Active; Activity (Staphylococcus aureus [12]): Active; Activity (Staphylococcus aureus [13]): Active; Activity (Staphylococcus aureus [16]): Active; Activity (Staphylococcus aureus [17]): Active; Activity (Staphylococcus aureus [22]): Active; Activity (Staphylococcus aureus [24]): Active; Activity (Staphylococcus aureus [25]): Active; Activity (Staphylococcus aureus [28]): Active; Activity (Staphylococcus aureus [32]): Active; Activity (Staphylococcus aureus [33]): Active; Activity (Staphylococcus aureus [35]): Active
COc1cc2c(cc1OC)C(O)c1c(C=O)cc3ccc(O)c(OC)c3c1-2 (stereo unspecified) [VITROFOLAL C],inactive,Active,> 64,64,64,> 64,> 64,> 64,64,> 64,> 64,> 64,> 64,> 64,64,64,> 64,64,64,> 64,Activity (Staphylococcus aureus [3]): Active; Activity (Staphylococcus aureus [5]): Active; Activity (Staphylococcus aureus [7]): Active; Activity (Staphylococcus aureus [8]): Active; Activity (Staphylococcus aureus [9]): Active; Activity (Staphylococcus aureus [11]): Active; Activity (Staphylococcus aureus [12]): Active; Activity (Staphylococcus aureus [13]): Active; Activity (Staphylococcus aureus [16]): Active; Activity (Staphylococcus aureus [17]): Active; Activity (Staphylococcus aureus [22]): Active; Activity (Staphylococcus aureus [24]): Active; Activity (Staphylococcus aureus [25]): Active; Activity (Staphylococcus aureus [28]): Active; Activity (Staphylococcus aureus [32]): Active; Activity (Staphylococcus aureus [33]): Active; Activity (Staphylococcus aureus [35]): Active
COc1cc2c(cc1OC)-c1c(c(C=O)cc3ccc(O)c(OC)c13)C2=O [VITROFOLAL D],inactive,Active,> 64,16,16,> 64,> 64,> 64,16,> 64,> 64,32,> 64,> 64,16,16,> 64,16,16,> 64,Activity (Staphylococcus aureus [3]): Active; Activity (Staphylococcus aureus [5]): Active; Activity (Staphylococcus aureus [7]): Active; Activity (Staphylococcus aureus [8]): Active; Activity (Staphylococcus aureus [9]): Active; Activity (Staphylococcus aureus [11]): Active; Activity (Staphylococcus aureus [12]): Active; Activity (Staphylococcus aureus [13]): Active; Activity (Staphylococcus aureus [16]): Active; Activity (Staphylococcus aureus [17]): Active; Activity (Staphylococcus aureus [22]): Active; Activity (Staphylococcus aureus [24]): Active; Activity (Staphylococcus aureus [25]): Active; Activity (Staphylococcus aureus [28]): Active; Activity (Staphylococcus aureus [32]): Active; Activity (Staphylococcus aureus [33]): Active; Activity (Staphylococcus aureus [35]): Active
COc1cc(-c2cc(C=O)cc3cc(OC)c(O)cc23)ccc1O [VITROFOLAL E],inactive,,> 64,> 64,> 64,> 64,> 64,> 64,> 64,> 64,> 64,> 64,> 64,> 64,> 64,> 64,> 64,> 64,64,> 64,
